Test results: ChEMBL document CHEMBL1811919, “Effects of β-glucosidase hydrolyzed products of harpagide and harpagoside on cyclooxygenase-2 (COX-2) in vitro” (Bioorg Med Chem, 2011)
The source made the active and inactive calls. The calls are words filed in the database; no cut-off is given here.

Assays:
RAW264.7 [1] = assay: Inhibition of LPS-induced TNFalpha production in mouse RAW264.7 cells pre-incubated for 30 mins before LPS challenge measured 6 hrs post LPS challenge by ELISA; format: functional, cell-based
Summary of the method: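 RAW264.7 macrophages at 2 × 10⁵ cells/well, pretreated with test compound, dexamethasone or vehicle for 30 min, then co-incubated with LPS (100 ng/ml) for a further 6 h. Concentrations tested 2.5–100 μM.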

RAW264.7 [2] = assay: Inhibition of LPS-induced nitric oxide production in mouse RAW264.7 cells pre-incubated for 20 mins before LPS challenge measured 18 hrs post LPS challenge by Griess method; format: functional, cell-based
Summary of the method: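 RAW264.7 cells at 2 × 10⁵ cells/well, pretreated with test compound, aminoguanidine or vehicle for 20 min, then LPS co-incubation for a further 18 h. Supernatant mixed with Griess reagent (1% sulfanilamide plus 0.1% naphthylethylenediamine). Concentrations tested 2.5–100 μM.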

RAW264.7 [3] = assay: Cytotoxicity against mouse RAW264.7 cells at 2.5 to 100 uM after 18 hrs by MTT assay; format: cell-based; conditions: raw264.7, 18 h
Summary of the method: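 RAW 264.7 murine macrophages in 96-well plates co-incubated with compound or vehicle for 18 h. MTT added to […] final, then 4 h further incubation with DMSO; formazan read at 570 nm. Toxic if MTT metabolism more than 20% below control.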

[4] = target: T1, Prostaglandin G/H synthase 1 (Ovis aries) (UniProt P05979); assay: Inhibition of ovine COX1 at 2.5 to 100 uM incubated for 10 mins by enzyme immunoassay
T1 sequence (whole entry): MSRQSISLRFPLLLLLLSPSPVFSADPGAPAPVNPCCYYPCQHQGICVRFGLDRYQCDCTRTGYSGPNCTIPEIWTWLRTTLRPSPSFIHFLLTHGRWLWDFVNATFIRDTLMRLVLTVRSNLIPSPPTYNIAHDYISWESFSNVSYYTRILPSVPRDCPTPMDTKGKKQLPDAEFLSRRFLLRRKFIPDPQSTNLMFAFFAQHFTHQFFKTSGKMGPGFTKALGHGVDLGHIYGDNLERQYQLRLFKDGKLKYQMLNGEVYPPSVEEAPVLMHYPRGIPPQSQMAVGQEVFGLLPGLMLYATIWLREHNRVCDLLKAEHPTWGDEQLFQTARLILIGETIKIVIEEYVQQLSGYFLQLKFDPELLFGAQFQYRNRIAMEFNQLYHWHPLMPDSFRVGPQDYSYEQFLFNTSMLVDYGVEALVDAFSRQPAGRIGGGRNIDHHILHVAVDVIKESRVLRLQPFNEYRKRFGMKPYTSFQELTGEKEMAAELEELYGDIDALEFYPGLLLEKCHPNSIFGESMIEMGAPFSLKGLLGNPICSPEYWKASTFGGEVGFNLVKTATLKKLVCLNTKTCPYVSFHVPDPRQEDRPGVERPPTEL
Summary of the method: (§1)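 Screening kit assay. Ovine COX-1 or human recombinant COX-2 with heme in reaction buffer, incubated with compound or DMSO for 10 min. Arachidonic acid added from a 10 mM stock, reaction 2 min at 37 °C. Stopped with 1 M HCl, then saturated SnCl2 for 5 min at room temperature. Prostaglandins quantified by EIA. Background from inactivated enzyme; DMSO taken as 100% activity. Mean ± SEM, Dunnett's test.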

[5] = target: T2, Prostaglandin G/H synthase 2 (Homo sapiens) (UniProt P35354); assay: Inhibition of human recombinant COX2 at 2.5 to 100 uM incubated for 10 mins by enzyme immunoassay; summary of the method: as §1
T2 sequence (whole entry): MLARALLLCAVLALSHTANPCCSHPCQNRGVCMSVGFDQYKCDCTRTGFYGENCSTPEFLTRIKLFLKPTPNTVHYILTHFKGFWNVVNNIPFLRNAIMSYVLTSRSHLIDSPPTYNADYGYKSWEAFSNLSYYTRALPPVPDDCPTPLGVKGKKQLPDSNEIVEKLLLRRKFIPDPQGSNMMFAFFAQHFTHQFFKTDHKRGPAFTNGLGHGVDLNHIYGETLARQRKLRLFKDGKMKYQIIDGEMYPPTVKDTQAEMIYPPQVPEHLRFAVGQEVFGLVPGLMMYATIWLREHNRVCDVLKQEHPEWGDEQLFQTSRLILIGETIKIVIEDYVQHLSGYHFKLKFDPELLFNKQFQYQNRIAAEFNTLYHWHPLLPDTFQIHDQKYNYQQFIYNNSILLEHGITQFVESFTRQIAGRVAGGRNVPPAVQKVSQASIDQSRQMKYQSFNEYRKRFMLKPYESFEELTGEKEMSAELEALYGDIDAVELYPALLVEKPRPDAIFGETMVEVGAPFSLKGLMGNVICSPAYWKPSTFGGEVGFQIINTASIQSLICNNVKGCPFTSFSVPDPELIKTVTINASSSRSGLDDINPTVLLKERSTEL

RAW264.7 [6] = assay: Effect on basal COX-2 mRNA expression in mouse RAW264.7 cells at 20 uM by RT-PCR; format: functional, cell-based
RAW264.7 [7] = assay: Effect on basal COX-2 mRNA expression in mouse RAW264.7 cells at 100 uM by RT-PCR; format: functional, cell-based
RAW264.7 [8] = assay: Inhibition of LPS-induced COX-2 mRNA expression in mouse RAW264.7 cells at 100 uM pre-incubated for 3 hrs before LPS challenge measured 24 hrs post LPS challenge by RT-PCR; format: functional
Summary of the method: (§2)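 RAW 264.7 cells seeded at 2 × 10⁵ per well and grown to confluence, treated with compound or vehicle for 3 h, then stimulated with LPS 1 µg/ml for 24 h. Total RNA extracted; SYBR real-time RT-PCR, 40 cycles of 95 °C 15 s / 60 °C 1 min, samples in duplicate. Quantified by 2^-ΔΔCt, normalized to β-actin, fold change relative to untreated cells. TPCK 20 µM positive control.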

RAW264.7 [9] = assay: Inhibition of LPS-induced nitric oxide production in mouse RAW264.7 cells at 2.5 to 100 uM pre-incubated for 20 mins before LPS challenge measured 18 hrs post LPS challenge by Griess method; format: functional, cell-based
Summary of the method: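 RAW264.7 cells at 2 × 10⁵ per well pretreated with compound, aminoguanidine or vehicle for 20 min, then co-incubated with LPS 1 µg/ml for a further 18 h. Supernatant mixed with Griess reagent (1% sulfanilamide, 0.1% naphthylethylenediamine) for nitrite read-out.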

RAW264.7 [10] = assay: Inhibition of LPS-induced TNFalpha production in mouse RAW264.7 cells at 2.5 to 100 uM pre-incubated for 30 mins before LPS challenge measured 6 hrs post LPS challenge by ELISA; format: functional, cell-based
Summary of the method: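 RAW264.7 cells at 2 × 10⁵ per well pretreated with compound, dexamethasone or vehicle for 30 min, then co-incubated with LPS 100 ng/ml for a further 6 h before TNF-α measurement.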

[11] = target: T1, Prostaglandin G/H synthase 1 (Ovis aries); conditions: 50 uM
RAW264.7 [12] = assay: Inhibition of LPS-induced COX-2 mRNA expression in mouse RAW264.7 cells at 20 uM pre-incubated for 3 hrs before LPS challenge measured 24 hrs post LPS challenge by RT-PCR; format: functional; summary of the method: as §2
[13] = target: T2, Prostaglandin G/H synthase 2 (Homo sapiens); assay: (§3) Inhibition of human recombinant COX2 incubated for 10 mins by enzyme immunoassay; summary of the method: as §1
[14] = target: T3, Prostaglandin G/H synthase 2 (Homo sapiens, UniProt P35354); assay: as §3; summary of the method: as §1
T3 sequence (P35354 whole entry): T2 sequence (whole entry)

Compound	Activity (RAW264.7 [3])	inhibition [4]	Activity (RAW264.7 [6])	Activity (RAW264.7 [7])	inhibition (RAW264.7 [9])	inhibition (RAW264.7 [10])	also measured
C[C@@H]1C[C@H]2[C@@H]3CCC4=CC(=O)C=C[C@]4(C)[C@@]3(F)[C@@H](O)C[C@]2(C)[C@@]1(O)C(=O)CO	–	–	–	–	–	–	inhibition (RAW264.7 [1]): Active; inhibition (RAW264.7 [2]): Active
C[C@]1(O)C[C@@H](O)[C@]2(O)C=CO[C@@H](O[C@@H]3O[C@H](CO)[C@@H](O)[C@H](O)[C@H]3O)[C@@H]21 [HARPAGIDE]	Non-toxic	–	–	–	–	–	–
C[C@]1(O)C[C@@H](O)[C@]2(O)C=CO[C@@H](O[C@H]3O[C@H](CO)[C@@H](O)[C@H](O)[C@H]3O)[C@@H]21	–	inactive	inactive	inactive	inactive	inactive	inhibition [5]: inactive; inhibition (RAW264.7 [8]): inactive
CC(=O)Oc1ccccc1C(=O)O	–	–	–	–	–	–	inhibition [11]: Active
Cc1ccc(S(=O)(=O)N[C@@H](Cc2ccccc2)C(=O)CCl)cc1 [TPCK]	–	–	–	–	–	–	inhibition at 20 µM (RAW264.7 [12]): 59.5%
C[C@]1(OC(=O)/C=C/c2ccccc2)C[C@@H](O)[C@]2(O)C=CO[C@@H](O[C@@H]3O[C@H](CO)[C@@H](O)[C@H](O)[C@H]3O)[C@@H]21 [HARPAGOSIDE]	Non-toxic	inactive	inactive	inactive	inactive	inactive	inhibition [5]: inactive; inhibition (RAW264.7 [8]): inactive
N=C(N)NN	–	–	–	–	–	–	inhibition (RAW264.7 [1]): Active; inhibition (RAW264.7 [2]): Active
C[C@]1(O)C[C@@H](O)[C@](O)(CC=O)[C@@H]1C=O	Non-toxic	inactive	inactive	inactive	inactive	inactive	inhibition [13]: Dose-dependent effect; IC50 [14]: 43.3 µM; inhibition at 100 µM (RAW264.7 [8]): 47.6%
